The record followed here is the array DNA melting data of Ke et al. (doi:10.1101/2024.01.08.574731).

Data set [1] is described as follows: melting temperature; fluorescence melt of hairpins on a sequencing array, two-state fit, raised by 9.35 °C to match UV melts. As to conditions: sodium 0.088 M. In a few lines: (§1)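 Cy3 fluorescence of library hairpins on a sequenced MiSeq flow cell, with annealed Cy3 and quencher oligos, was imaged in 50 mM Na-HEPES pH 8.0, 25 mM NaCl in 2.5 °C steps up to 60 °C. Signals were normalised to pre-quench Cy3 and to control variants. Melting temperature and folding enthalpy came from bootstrapped two-state fits, inverse-variance combined over four replicates. Fitted temperatures were raised by 9.35 °C to match UV melts.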

A short description of data set [2]: folding enthalpy; higher = less favourable; fluorescence melt of hairpins on a sequencing array, two-state fit. Conditions: sodium 0.088 M. In a few lines:
as §1

For CGCGGATGACTCCGCG ((((((....)))))), the Tm in data set [1] was 66.7 °C. Also, the folding enthalpy in data set [2] was -43.1 kcal/mol.
The like results for CGCGGCCGGAAACGGGCG (((..(((....)))))) were, in that order, 65.6 °C and -12.1 kcal/mol.
Take CGCGTCGGAAACGAGCG (((.(((....)))))): the Tm in data set [1] is 54.9 °C. The folding enthalpy in data set [2] is -31.7 kcal/mol.
The like results for CGCTACGGAAACGTCGCG (((.(((....))).))) were, in that order, 51.9 °C and -39.3 kcal/mol.
The like results for CGCTATCGGAAACGAGCG (((..(((....)))))) were, in that order, 41.8 °C and -27.1 kcal/mol.
The like results for CGCTCCGGAAACGGGCG (((.(((....)))))) were, in that order, 54.1 °C and -32.5 kcal/mol.
On to CGCTCGCGGAAACGCGCG (((..(((....)))))), for which, in data set [1], the Tm was 61.2 °C. Further, the folding enthalpy in data set [2] was -7.4 kcal/mol.
For CGCTCGGAAACGAATGCG ((((((....)))..))), the Tm in data set [1] came out at 45 °C. Also, in data set [2], the folding enthalpy was -23.3 kcal/mol.
The like results for CGCTCGGAAACGACGCG ((((((....))).))) were, in that order, 51.1 °C and -34.6 kcal/mol.
The like results for CGCTCGGAAACGAGAGCG ((((((....)))..))) were, in that order, 52.2 °C and -25.7 kcal/mol.
Consider CGCTTCCGGAAACGGGCG (((..(((....)))))), for which the Tm in data set [1] is 40 °C. The folding enthalpy in data set [2] was -23.4 kcal/mol.
The like results for CGCTTCGGAAACGAGCG (((.(((....)))))) were, in that order, 49.3 °C and -27.1 kcal/mol.
The like results for CGGACACGGAAACGTCCG (((..(((....)))))) were, in that order, 47.6 °C and -26 kcal/mol.
Take CGGACGGAAACGTACCCG ((((((....)))..))): the Tm in data set [1] turned out to be 34.5 °C. The folding enthalpy in data set [2] was -14.4 kcal/mol.
The like results for CGGACGGAAACGTATCCG ((((((....)))..))) were, in that order, 36.7 °C and -17.5 kcal/mol.
CGGACGGAAACGTCGCCG ((((((....)))..))): the Tm in data set [1] turned out to be 34.5 °C. In data set [2], the folding enthalpy is -12.1 kcal/mol.
The like results for CGGACGGAAACGTGACCG ((((((....)))..))) were, in that order, 38.3 °C and -25 kcal/mol.
The like results for CGGACGGAAACGTTCCCG ((((((....)))..))) were, in that order, 37.2 °C and -15.8 kcal/mol.
The like results for CGGACGGAAACGTTCCG ((((((....))).))) were, in that order, 51.2 °C and -27.5 kcal/mol.
Consider CGGACTCGGAAACGACCG (((..(((....)))))), for which the Tm in data set [1] stood at 32.9 °C. The folding enthalpy in data set [2] was -17.5 kcal/mol.
The like results for CGGAGACGGAAACGTCCG (((..(((....)))))) were, in that order, 47.1 °C and -17.6 kcal/mol.
As for CGGAGCGGAAACGCCCG (((.(((....)))))), the Tm in data set [1] worked out at 55.6 °C. In data set [2], the folding enthalpy was -30.6 kcal/mol.
Take CGGAGGAAACTCCG (((((....))))): the Tm in data set [1] came to 57.1 °C. In data set [2], the folding enthalpy was -20.5 kcal/mol.
The like results for CGGATTCGGAAACGACCG (((..(((....)))))) were, in that order, 35.7 °C and -17.8 kcal/mol.
The like results for CGGCACGGAAACGTCCCG (((.(((....))).))) were, in that order, 42 °C and -26 kcal/mol.
The like results for CGGCACGGAAACGTTCCG (((.(((....))).))) were, in that order, 47.9 °C and -24.5 kcal/mol.
For CGGCAGAAATGCCG (((((....))))), the Tm in data set [1] came out at 64.9 °C. In addition, in data set [2], the folding enthalpy was -31.3 kcal/mol.
The like results for CGGCAGCGGAAACGCCCG (((..(((....)))))) were, in that order, 47 °C and -21.7 kcal/mol.
With CGGCCCGGAAACGGCCCG (((.(((....))).))), in data set [1], the Tm was found to be 51.8 °C. Besides, the folding enthalpy in data set [2] was -17.9 kcal/mol.
For the sequence CGGCCGGAAACGGCTCCG ((((((....)))..))), the Tm in data set [1] amounted to 33.7 °C. Also, in data set [2], the folding enthalpy was -8.35 kcal/mol.
The like results for CGGCCGGAAACGGGACCG ((((((....)))..))) were, in that order, 47.8 °C and -25.5 kcal/mol.
The like results for CGGCCGGAAACGGGGCCG ((((((....)))..))) were, in that order, 59.1 °C and -39.4 kcal/mol.
Turning to CGGCTCCGGAAACGGCCG (((..(((....)))))), the Tm in data set [1] came out at 50.3 °C. In data set [2], the folding enthalpy is -27.1 kcal/mol.
The like results for CGGCTCGGAAACGAACCG (((.(((....))).))) were, in that order, 51 °C and -44.5 kcal/mol.
CGGGAGAAATCCCG (((((....))))): the Tm in data set [1] was 57.1 °C. Further, the folding enthalpy in data set [2] was -25.9 kcal/mol.
The like results for CGGGCTCGGAAACGACCG (((..(((....)))))) were, in that order, 40.6 °C and -22.6 kcal/mol.
CGGGGTCGGAAACGACCG (((..(((....)))))): the Tm in data set [1] was determined as 51.9 °C. The folding enthalpy in data set [2] was -7.49 kcal/mol.
The like results for CGGGTGCGGAAACGCCCG (((..(((....)))))) were, in that order, 55.7 °C and -23.4 kcal/mol.
The like results for CGGTACCGGAAACGGCCG (((..(((....)))))) were, in that order, 40.9 °C and -20.8 kcal/mol.
The like results for CGGTAGAAATACCG (((((....))))) were, in that order, 48.6 °C and -28.2 kcal/mol.
CGGTCCGGAAACGGCCCG (((.(((....))).))): the Tm in data set [1] came out at 55.1 °C. The folding enthalpy in data set [2] was -29.4 kcal/mol.
The like results for CGGTCGGAAACGAACCCG ((((((....)))..))) were, in that order, 38.2 °C and -19.3 kcal/mol.
The like results for CGGTCGGAAACGACACCG ((((((....)))..))) were, in that order, 38 °C and -11 kcal/mol.
The like results for CGGTCGGAAACGACCCCG ((((((....)))..))) were, in that order, 37.3 °C and -9.36 kcal/mol.
Consider CGGTCGGAAACGAGCCG ((((((....))).))), for which, in data set [1], the Tm was found to be 51.2 °C. In data set [2], the folding enthalpy was -21.6 kcal/mol.
The like results for CGGTCGGAAACGAGTCCG ((((((....)))..))) were, in that order, 39.4 °C and -20.6 kcal/mol.
The like results for CGGTGGCGGAAACGCCCG (((..(((....)))))) were, in that order, 47 °C and -11.5 kcal/mol.
The like results for CGGTGTCGGAAACGACCG (((..(((....)))))) were, in that order, 47.5 °C and -11.9 kcal/mol.
Consider CGGTTACGGAAACGTCCG (((..(((....)))))), for which, in data set [1], the Tm was found to be 36.1 °C. Further, the folding enthalpy in data set [2] was -23.3 kcal/mol.
The like results for CGGTTCCGGAAACGGCCG (((..(((....)))))) were, in that order, 43.3 °C and -21 kcal/mol.
The like results for CGTACACGGAAACGTACG (((..(((....)))))) were, in that order, 40.8 °C and -25.7 kcal/mol.
The like results for CGTACCGGAAACGGACG (((.(((....)))))) were, in that order, 45.7 °C and -21.2 kcal/mol.
In the case of CGTACCGGAAACGGCACG (((.(((....))).))), the Tm in data set [1] turned out to be 50.2 °C. In data set [2], the folding enthalpy is -39.9 kcal/mol.
The like results for CGTACGGAAACGTAGACG ((((((....)))..))) were, in that order, 36.6 °C and -17 kcal/mol.
For the sequence CGTACGGAAACGTCGACG ((((((....)))..))), the Tm in data set [1] amounted to 37.5 °C. Moreover, the folding enthalpy in data set [2] was -12.9 kcal/mol.
The like results for CGTACGGAAACGTGAACG ((((((....)))..))) were, in that order, 37.4 °C and -15.1 kcal/mol.
On to CGTACGGAAACGTTACG ((((((....))).))), for which the Tm in data set [1] was found to be 46.1 °C. Moreover, the folding enthalpy in data set [2] was -30.6 kcal/mol.
CGTAGCCGGAAACGGACG (((..(((....)))))): the Tm in data set [1] is 31.7 °C. The folding enthalpy in data set [2] was -8.93 kcal/mol.
The like results for CGTAGTCGGAAACGAACG (((..(((....)))))) were, in that order, 21.6 °C and -4.62 kcal/mol.
The like results for CGTATCGGAAACGAACG (((.(((....)))))) were, in that order, 36.2 °C and -24.5 kcal/mol.
The like results for CGTATTCGGAAACGAACG (((..(((....)))))) were, in that order, 28.4 °C and -17.2 kcal/mol.
With CGTCCCGGAAACGGCACG (((.(((....))).))), the Tm in data set [1] was 39.9 °C. Also, the folding enthalpy in data set [2] is -23.7 kcal/mol.
Take CGTCCGGAAACGGTTACG ((((((....)))..))): the Tm in data set [1] is 39.3 °C. Moreover, the folding enthalpy in data set [2] was -13.9 kcal/mol.
The like results for CGTGACGGAAACGTACG (((.(((....)))))) were, in that order, 42.5 °C and -25.3 kcal/mol.
The like results for CGTGCACGGAAACGTACG (((..(((....)))))) were, in that order, 33.2 °C and -8.88 kcal/mol.
The like results for CGTGCCGGAAACGGACG (((.(((....)))))) were, in that order, 48.7 °C and -22 kcal/mol.
As for CGTGCGGAAACGCACACG ((((((....)))..))), in data set [1], the Tm came out at 43.9 °C. In addition, in data set [2], the folding enthalpy was -8.09 kcal/mol.
On to CGTGGGAAACCACG (((((....))))), for which, in data set [1], the Tm is 58 °C. Moreover, in data set [2], the folding enthalpy is -34.5 kcal/mol.
With CGTGTGAAAACACG (((((....))))), in data set [1], the Tm was found to be 58.6 °C. Moreover, the folding enthalpy in data set [2] is -29.3 kcal/mol.
The like results for CGTTACCGGAAACGGACG (((..(((....)))))) were, in that order, 36.9 °C and -17 kcal/mol.
For CGTTCCCGGAAACGGACG (((..(((....)))))), the Tm in data set [1] was found to be 35.3 °C. In addition, the folding enthalpy in data set [2] was -21.6 kcal/mol.
The like results for CGTTCGGAAACGACAACG ((((((....)))..))) were, in that order, 34.4 °C and -15.2 kcal/mol.
The like results for CGTTCGGAAACGACACG ((((((....))).))) were, in that order, 39.3 °C and -26.9 kcal/mol.
